The results in this text go back to ChEMBL document CHEMBL3864154, “Discovery and preliminary structure-activity relationship of 1H-indazoles with promising indoleamine-2,3-dioxygenase 1 (IDO1) inhibition properties” (Bioorg Med Chem, 2016).

A word on the inhibition: it is the share of the control response that was lost under treatment. Broadly, the IC50 is the concentration needed to halve the response being measured.

The target of assay [1] is T1, Indoleamine 2,3-dioxygenase 1 (Homo sapiens, UniProt P14902). The assay can be described thus: Inhibition of recombinant human N-terminus IDO1 expressed in Escherichia coli assessed as N-formylkynurenine formation at 100 uM using L-tryptophan as substrate measured after 180 mins by UV absorbance based assay. The essentials:
(§1)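 Human N-terminal IDO1 expressed in E. coli, Ni affinity-purified; 40 nmol/L enzyme with 900 μmol/L tryptophan plus coupled reaction components in IDO1 assay buffer, 0.5% DMSO final, room temperature, 180 min. N-formylkynurenine read by UV absorbance at 321 nm. Blank lacks enzyme; positive control lacks inhibitor.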
Target sequence in this assay (P14902 whole entry, looked up): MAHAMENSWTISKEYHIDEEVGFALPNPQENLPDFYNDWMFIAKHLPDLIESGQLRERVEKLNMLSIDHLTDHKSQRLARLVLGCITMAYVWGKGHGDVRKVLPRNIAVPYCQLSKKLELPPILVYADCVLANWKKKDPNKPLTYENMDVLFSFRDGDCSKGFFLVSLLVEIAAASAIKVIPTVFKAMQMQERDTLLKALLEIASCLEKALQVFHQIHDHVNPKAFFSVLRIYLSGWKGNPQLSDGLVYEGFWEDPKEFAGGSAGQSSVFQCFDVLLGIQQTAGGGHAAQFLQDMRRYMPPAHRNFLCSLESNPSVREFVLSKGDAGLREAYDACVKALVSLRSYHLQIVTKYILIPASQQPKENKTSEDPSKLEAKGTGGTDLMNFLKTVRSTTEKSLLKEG

Assay [2] addresses T1, Indoleamine 2,3-dioxygenase 1. The assay can be described thus: Inhibition of recombinant human N-terminus IDO1 expressed in Escherichia coli assessed as N-formylkynurenine formation at 10 uM using L-tryptophan as substrate measured after 180 mins by UV absorbance based assay. The procedure, abridged: as §1
Target sequence in this assay (P14902 whole entry, looked up): as above
Assay [3] has the same target. The assay can be described thus: Inhibition of recombinant human N-terminus IDO1 expressed in Escherichia coli assessed as N-formylkynurenine formation at 1 uM using L-tryptophan as substrate measured after 180 mins by UV absorbance based assay.
Target sequence in this assay (P14902 whole entry, looked up): as above
Assay [4] shares this target. The assay can be described thus: Inhibition of recombinant human N-terminus IDO1 expressed in Escherichia coli assessed as residual activity at -7.8 log[compound]/M using L-tryptophan as substrate measured after 180 mins by UV absorbance based assay relative to control. The essentials:
(§2)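 E. coli-expressed, Ni affinity-purified human N-terminal IDO1 at 40 nmol/L with 900 μmol/L tryptophan, coupled reaction components, 0.5% DMSO final, room temperature, 180 min; N-formylkynurenine read at 321 nm. Duplicates per concentration; % activity relative to no-inhibitor control, fitted by sigmoidal dose-response nonlinear regression; IC50 at half-maximal activity.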
Target sequence in this assay (P14902 whole entry, looked up): as above

For assay [5] the target is unchanged. The assay can be described thus: Inhibition of recombinant human N-terminus IDO1 expressed in Escherichia coli assessed as residual activity at -4.5 log[compound]/M using L-tryptophan as substrate measured after 180 mins by UV absorbance based assay relative to control. The essentials: as §2
Target sequence in this assay (P14902 whole entry, looked up): as above
For assay [6] the target is unchanged. Kind of assay: Inhibition of recombinant human N-terminus IDO1 expressed in Escherichia coli assessed as residual activity at -7.3 log[compound]/M using L-tryptophan as substrate measured after 180 mins by UV absorbance based assay relative to control. The essentials: as §2
Target sequence in this assay (P14902 whole entry, looked up): as above
For assay [7] the target is unchanged. Kind of assay: Inhibition of recombinant human N-terminus IDO1 expressed in Escherichia coli assessed as residual activity at -6.4 log[compound]/M using L-tryptophan as substrate measured after 180 mins by UV absorbance based assay relative to control. The essentials: as §2
For assay [8] the target is unchanged. Kind of assay: Inhibition of recombinant human N-terminus IDO1 expressed in Escherichia coli assessed as residual activity at -8.3 log[compound]/M using L-tryptophan as substrate measured after 180 mins by UV absorbance based assay relative to control. The procedure, abridged: as §2
Assay [9] has the same target. The assay can be described thus: Inhibition of recombinant human N-terminus IDO1 expressed in Escherichia coli assessed as residual activity at -5 log[compound]/M using L-tryptophan as substrate measured after 180 mins by UV absorbance based assay relative to control. The procedure, abridged:
as §2

Assay [10] shares this target. The assay can be described thus: Inhibition of recombinant human N-terminus IDO1 expressed in Escherichia coli assessed as residual activity at -6.9 log[compound]/M using L-tryptophan as substrate measured after 180 mins by UV absorbance based assay relative to control. The procedure, abridged:
as §2

Assay [11] shares this target. The assay can be described thus: Inhibition of recombinant human N-terminus IDO1 expressed in Escherichia coli assessed as residual activity at -8.8 log[compound]/M using L-tryptophan as substrate measured after 180 mins by UV absorbance based assay relative to control. The essentials: as §2
For assay [12] the target is unchanged. Kind of assay: Inhibition of recombinant human N-terminus IDO1 expressed in Escherichia coli assessed as N-formylkynurenine formation using L-tryptophan as substrate measured after 180 mins by UV absorbance based assay. The procedure, abridged:
as §2
Target sequence in this assay (P14902 whole entry): as the sequence (P14902 whole entry, looked up) above

The target is the same in assay [13]. The assay can be described thus: Inhibition of recombinant human N-terminus IDO1 expressed in Escherichia coli assessed as residual activity at -5.4 log[compound]/M using L-tryptophan as substrate measured after 180 mins by UV absorbance based assay relative to control. The essentials: as §2
The target is the same in assay [14]. The assay can be described thus: Inhibition of recombinant human N-terminus IDO1 expressed in Escherichia coli assessed as residual activity at -5.9 log[compound]/M using L-tryptophan as substrate measured after 180 mins by UV absorbance based assay relative to control. The essentials: as §2

Take `Brc1cc(NCc2ccccc2)c2cn[nH]c2c1`: the inhibition in assay [1] was found to be 100%; in assay [2], 37%.

For `O=C(O)c1cccc(CNc2ncnc3[nH]ncc23)c1`, the inhibition in assay [1] came to 7%; in [3] it was 2%; in assay [2], 2%.

`O=C(O)c1cc(CNc2cc(Br)cc3[nH]ncc23)ccc1O`: the figures for the inhibition in assay [1] and in assay [2] were 88% and 38%, respectively.

For the molecule `NS(=O)(=O)NCCNc1nonc1/C(=N/O)Nc1ccc(F)c(Br)c1`, the inhibition in assay [2] came out at 100%.

Consider `Oc1ccccc1CNc1cc(Br)cc2[nH]ncc12`, for which the inhibition worked out at 100% in assay [1] and 41% in assay [2].

Take `O=C(O)c1ccc(CNc2ncnc3[nH]ncc23)cc1`: the figures for the inhibition in assay [1], in assay [3] and in [2] were 9%, 3% and 3%, respectively.

Take `O=C(O)c1ccc(CNc2cc(Br)cc3[nH]ncc23)cc1`: the inhibition in assay [1] is 91 to 94%; in assay [3], 19%; in assay [2] it was 49 to 58%.

As for `O=C(O)c1ccc(COc2cc(Br)cc3[nH]ncc23)cc1`, the inhibition in [1] worked out at 69%; in [2], 18%.

With `O=C(O)c1cccc(COc2cc(Br)cc3[nH]ncc23)c1`, the inhibition in assay [1] was 40%; in assay [2], 7%.

As for `O=C(CNc1cc(Br)cc2[nH]ncc12)Nc1ccc(C(=O)O)cc1`, the values for the inhibition in [1], in assay [3] and in assay [2] were 37%, 3% and 12%, respectively.

As to `O=C(CNc1cc(Br)cc2[nH]ncc12)NC1CCOCC1`, the inhibition in assay [1] was 34%; in [3] it was 4%; in assay [2] it was 8%.

Turning to `Cc1ccc(CNc2cc(Br)cc3[nH]ncc23)cc1`, the inhibition in assay [1] worked out at 84%; in [2], 20%.

On to `O=C(O)c1ccc(C(O)CNc2cc(Br)cc3[nH]ncc23)cc1` (centres undefined), for which the inhibition in assay [1] was found to be 73%; in assay [2], 31%.

As to `O=C(O)c1cccc(CNc2cc(Br)cc3[nH]ncc23)c1`, the results for the inhibition in assay [1] and in assay [2] were 74% and 21%, respectively.

As to `Oc1ccc(CNc2cc(Br)cc3[nH]ncc23)cc1`, the Activity in assay [4] came to 91%; in [5] it was 9%; in assay [6] it was 88%; in [7], 82%; in assay [8] it was 91%; in assay [9] it was 26%. The Activity in [10] came to 87%; in assay [11] it was 92%; in [13], 51%; in assay [14], 71%. Moreover, the inhibition in [1] turned out to be 100%; in assay [2], 70%. Also, the IC50 in assay [12] is 5.3 µM.

As for `O=C(O)Cc1ccc(CNc2cc(Br)cc3[nH]ncc23)cc1`, the inhibition in assay [1] was determined as 79%; in assay [2], 27%.

Turning to `O=C(O)c1ccc(CNc2cccc3[nH]ncc23)cc1`, the inhibition is 24% in assay [1] and 1% in [2].

On to `Cc1nc(NCc2ccc(C(=O)O)cc2)c2cn[nH]c2n1`, for which the inhibition was 37% in [1], 3% in [3] and 5% in [2].

With `Clc1ccc(CNc2cc(Br)cc3[nH]ncc23)cc1`, the inhibition in [1] amounted to 100%; in assay [2], 42%.

On to `Cc1nc(NCc2cccc(C(=O)O)c2)c2cn[nH]c2n1`, for which the inhibition in assay [1] was determined as 32%; in assay [3], 3%; in assay [2], 5%.

In the case of `O=C(O)c1ccc(C(CO)Nc2cc(Br)cc3[nH]ncc23)cc1` (centres undefined), the inhibition in assay [1] worked out at 68%; in assay [2] it was 19%.
